The record followed here is ChEMBL document CHEMBL3861958, “Synthesis and anticholinesterase activity of coumarin-3-carboxamides bearing tryptamine moiety” (Eur J Med Chem, 2016).

The target in assay [1] is T1, Acetylcholinesterase (Electrophorus electricus, UniProt O42275). Kind of assay: Inhibition of electric eel AChE using acetylthiocholine iodide as substrate measured for 2 mins by Ellman's method.
The next assay has as its target Cholinesterase (Equus caballus, UniProt P81908). The experiment in a line: Inhibition of equine serum BuChE using butyrylthiocholine iodide as substrate measured for 2 mins by Ellman's method. In outline:
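Ellman assay with equine serum BuChE (enzyme solution 2 U/mL added) in 0.1 M phosphate buffer pH 8.0 with DTNB. Compounds in 1:9 DMSO/ethanol, tested at four concentrations spanning 20–80% inhibition. Reaction started with butyrylthiocholine iodide (0.15 M stock). A412 followed for 2 min at 30 s intervals. IC50 read graphically from log concentration vs % inhibition. Quadruplicates.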

In assay [2] the target is T1, Acetylcholinesterase. Kind of assay: Mixed-type inhibition of electric eel AChE using acetylthiocholine iodide as substrate measured for 2 mins by Lineweaver-Burk plot analysis. In short, it runs like this: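 Kinetics used electric eel AChE (type V-S, enzyme solution 2 U/mL added) under the Ellman conditions: 0.1 M phosphate pH 8.0, DTNB, A412. Initial velocities measured across varied acetylthiocholine concentrations at inhibitor 0, 0.069, 0.206 and 0.618 μM. 1/v plotted against 1/[S] (Lineweaver-Burk) to assign inhibition type. Ki taken from a secondary plot.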

Chain of Cholinesterase (P81908 whole entry): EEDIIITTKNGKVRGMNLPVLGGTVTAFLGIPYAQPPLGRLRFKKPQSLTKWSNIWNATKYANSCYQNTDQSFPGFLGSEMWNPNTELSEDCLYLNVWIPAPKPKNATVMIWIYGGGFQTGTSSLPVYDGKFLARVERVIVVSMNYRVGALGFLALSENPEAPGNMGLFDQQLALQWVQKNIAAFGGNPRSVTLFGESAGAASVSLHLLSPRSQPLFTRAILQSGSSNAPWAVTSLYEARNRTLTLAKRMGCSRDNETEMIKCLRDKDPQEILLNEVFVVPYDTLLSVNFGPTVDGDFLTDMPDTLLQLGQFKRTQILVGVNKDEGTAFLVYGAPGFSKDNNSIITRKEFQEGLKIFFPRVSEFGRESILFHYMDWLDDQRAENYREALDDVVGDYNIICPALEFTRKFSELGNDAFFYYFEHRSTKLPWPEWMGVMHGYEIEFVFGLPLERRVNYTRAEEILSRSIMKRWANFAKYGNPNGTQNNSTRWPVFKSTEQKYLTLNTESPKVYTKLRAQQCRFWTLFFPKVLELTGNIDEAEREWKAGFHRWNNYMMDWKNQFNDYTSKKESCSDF
T1 sequence (O42275 whole entry): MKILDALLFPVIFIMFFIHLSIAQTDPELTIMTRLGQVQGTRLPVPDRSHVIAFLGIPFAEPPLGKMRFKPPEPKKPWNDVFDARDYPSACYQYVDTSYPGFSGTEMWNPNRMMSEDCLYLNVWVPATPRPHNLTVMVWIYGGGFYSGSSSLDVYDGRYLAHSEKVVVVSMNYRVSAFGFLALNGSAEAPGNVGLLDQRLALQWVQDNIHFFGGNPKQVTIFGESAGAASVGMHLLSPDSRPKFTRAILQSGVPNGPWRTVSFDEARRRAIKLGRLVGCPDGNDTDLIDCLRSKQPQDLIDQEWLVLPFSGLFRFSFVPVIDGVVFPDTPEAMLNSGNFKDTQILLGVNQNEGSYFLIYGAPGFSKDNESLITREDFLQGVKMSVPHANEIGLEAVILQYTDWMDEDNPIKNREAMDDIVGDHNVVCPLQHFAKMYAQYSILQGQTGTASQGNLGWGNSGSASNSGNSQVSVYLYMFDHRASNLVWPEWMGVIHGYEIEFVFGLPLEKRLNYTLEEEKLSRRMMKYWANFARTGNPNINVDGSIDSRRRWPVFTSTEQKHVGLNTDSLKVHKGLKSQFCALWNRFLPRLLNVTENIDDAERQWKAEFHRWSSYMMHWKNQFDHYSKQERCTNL

Turning to `COc1cccc2cc(C(=O)NCCc3c[nH]c4ccccc34)c(=O)oc12`, the IC50 at Acetylcholinesterase [1] was 2.8 µM; at Cholinesterase, 20.1 µM.
For `O=C(NCCc1c[nH]c2ccccc12)c1cc2ccccc2oc1=O` the same measures were 5.9 µM and 50.5 µM.
For `O=C(NCCc1c[nH]c2ccccc12)c1cc2ccc(OCc3ccc(F)cc3)cc2oc1=O`, the figures for the IC50 against Acetylcholinesterase [1] and against Cholinesterase were 0.16 µM and 29.7 µM, respectively. Further, the inhibition constant (Ki) at Acetylcholinesterase [2] was determined as 0.49 µM.
Regarding `O=C(NCCc1c[nH]c2ccccc12)c1cc2ccc(OCc3ccc(Cl)c(Cl)c3)cc2oc1=O`, the IC50 against Acetylcholinesterase [1] is 31.5 µM; against Cholinesterase, > 100 µM.
The corresponding values for `O=C(NCCc1c[nH]c2ccccc12)c1cc2ccc(OCc3ccc(Cl)cc3)cc2oc1=O` are 12.4 µM and > 100 µM.
As to `O=C(NCCc1c[nH]c2ccccc12)c1cc2ccc(OCc3ccccc3Cl)cc2oc1=O`, the half-maximal inhibitory concentration (IC50) against Acetylcholinesterase [1] was 22.5 µM; against Cholinesterase, > 100 µM.
Consider `CCCOc1ccc2cc(C(=O)NCCc3c[nH]c4ccccc34)c(=O)oc2c1`, for which the IC50 at Acetylcholinesterase [1] is 18.7 µM; against Cholinesterase it was > 100 µM.
For `COc1ccc2cc(C(=O)NCCc3c[nH]c4ccccc34)c(=O)oc2c1` the same measures were 3.5 µM and 34.6 µM.
The corresponding values for `O=C(NCCc1c[nH]c2ccccc12)c1cc2ccc(OCc3cccc(Cl)c3Cl)cc2oc1=O` are > 100 µM and > 100 µM.
For `O=C(NCCc1c[nH]c2ccccc12)c1cc2ccc(OCc3ccccc3)cc2oc1=O` the same measures were 1.5 µM and 16.2 µM.
As for `O=C(NCCc1c[nH]c2ccccc12)c1cc2ccc(OCc3cccc(F)c3)cc2oc1=O`, the IC50 at Acetylcholinesterase [1] is 2.5 µM; on Cholinesterase it was 27.8 µM.
The corresponding values for `CCOc1ccc2cc(C(=O)NCCc3c[nH]c4ccccc34)c(=O)oc2c1` are 43.8 µM and > 100 µM.
For `O=C(NCCc1c[nH]c2ccccc12)c1cc2cc(Br)ccc2oc1=O` the same measures were > 100 µM and > 100 µM.
Regarding `O=C(NCCc1c[nH]c2ccccc12)c1cc2ccc(O)cc2oc1=O`, the IC50 on Acetylcholinesterase [1] and on Cholinesterase was > 100 µM in each case.
For the compound `O=C(NCCc1c[nH]c2ccccc12)c1cc2ccc(OCc3ccccc3F)cc2oc1=O`, the values for the half-inhibitory concentration (IC50) at Acetylcholinesterase [1] and at Cholinesterase were 2.5 µM and 27.5 µM, respectively.
